Insulin prom act – activators of insulin promoter-driven GFP, primary screen, imaging, TRM-6 cells (human fetal islet line), eGFP reporter, cell count; AID 1296, 2008; plate-scaled: unstimulated 0, stimulated control 100; 130,000 compounds, 0.81% hits; activation, % at 2 µM;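 active means activation at 2 µM above a set limit, confirmed on inspection of the cell images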;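 further: share of cells whose green reporter signal exceeds an intensity cutoff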
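Material: TRM-6 insulin promoter–eGFP reporter cells. Buffer or medium: Low-glucose (5.5 mM) medium with tamoxifen. Probe or stimulus: tamoxifen at 0.75 µM added at seeding for reporter induction. Times: tamoxifen pre-incubation 15 h overnight, then compound exposure 48 h at 37 °C. Detection: high-content imaging of fixed cells with Hoechst nuclear stain.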
The depositor's hits bear a star; + = active, no number; [ ] = dose if it differs, or a comment. The full list was thinned out, with hits kept by preference.

SMILES | Insulin prom act
Cc1cccc(NC(=O)N2CCC(n3nnc4cc(C)ccc43)CC2)c1 | 0
CSc1nc2sc3c(c2c(=O)[nH]1)CCC3 | 0
COc1ccc(C(=O)/C=C/c2ccc(OC)c(Cn3nnc4ccccc43)c2)cc1 | -8
COc1ccc(OC)c(-c2c(C#N)c(N)nc3c2c(=O)nc2sccn23)c1 | 0
CCCn1nnc(NC(=O)c2ccc(OCC)c(Cl)c2)n1 | 623*
CC1CN(C(=O)C2(C)CC2(Cl)Cl)CC(C)O1 (stereo not drawn) | 8
O=C(O)C1CCCN(S(=O)(=O)c2ccc3c(c2)OCCO3)C1 (stereo not drawn) | 0
COc1ccccc1N(C(=O)c1ccncc1)c1nc(-c2ccc([N+](=O)[O-])cc2)cs1 | 5
Cc1cc(NC(=O)c2ccc3c(c2)C(=O)N(C)C3=O)no1 | -7
CCOC(=O)N1CCN(c2c(NCCN(C)Cc3ccccc3)c(=O)c2=O)CC1 | 0
Cn1nc(Oc2nc(N3CCOCC3)nc(N3CCOCC3)n2)ccc1=O | -9
COc1ccc(S(=O)(=O)N2CCCC(C(=O)Nc3cccnc3)C2)cc1Cl (stereo not drawn) | -8
Cc1cccc(C)c1N1CC(=O)N(c2c(C)cccc2C)CC1=O | 8
Cc1onc(-c2ccccc2)c1C(=O)N1CCN(C(=O)c2ccco2)CC1 | -76
COc1cc(/C=C2\C(=O)N(CCC#N)N=C2C)ccc1OCC(=O)Nc1ccccc1 | -3
COc1cc(/C=C(\C#N)c2ccccn2)ccc1OCC(=O)Nc1cccc(C(F)(F)F)c1 | 280*
Cc1nc(SCc2ccccc2)c(C(F)(F)F)c(=O)[nH]1 | 0
CNC(=S)N(Cc1cccs1)Cc1cc2cc(OC)c(OC)cc2[nH]c1=O | 3
O=C(CCCNC(=O)/C(=C\c1ccccc1F)NC(=O)c1ccccc1)OCc1ccccc1 | 257*
C=CCNc1oc(-c2cccs2)nc1C#N | 7
COc1ccc(CCNC(=O)CSc2nc(O)c(C(C)C)c(=O)[nH]2)cc1OC | 283
CCc1nc(SCC(=O)Nc2nnc(CC)s2)c2c(C)c(C)sc2n1 | 254*
CCCCNC(=S)NNC(=O)c1csc(C)c1CC | 7
CCCCOC(=O)Nc1cc(C(=O)OC)ccc1C(=O)OC | -65
COc1ccc(N2CCN(C(=O)CCNC(=O)c3ccccc3)CC2)cc1 | -5
SMILES | Insulin prom act
COc1ccc(OC)c2sc(N(CCN(C)C)C(=O)c3cc(Cl)sc3Cl)nc12 | 283*
CN(C)CCCn1c(NCc2ccc3c(c2)OCO3)nc2ccccc21 | -7
Cc1nc2cccc(C(=O)NCc3ccccc3)c2o1 | 7
N#CCCn1nc(-c2ccccc2)cc1-n1c(C(F)(F)F)nc2ccccc21 | 0
CCOC(=O)N1CCN(C(=O)Cc2cccs2)CC1 | 7
CN(Cc1ccccc1)Cc1nc2c([nH]1)c(=O)n(C)c(=O)n2C | 105*
COc1ccccc1OCc1ccc(C(=O)NC(C)(C)C)o1 | 50
O=C(CSc1nc2ccccc2c(=O)n1Cc1ccc(Cl)cc1)NCc1cccs1 | -7
O=S(=O)(NCC1CCCO1)c1cccc(S(=O)(=O)N2CCCC2)c1 (stereo not drawn) | 0
O=C(CCCOc1ccc(Cl)cc1)Nc1cccc(C(=O)O)c1 | 6
O=C(NCc1ccccn1)c1ccc(Br)s1 | 529*
Cc1noc(C)c1S(=O)(=O)N1CCCC(C(=O)NC2CCCCC2)C1 (stereo not drawn) | -8
CNC(=O)[C@@H]1C[C@H]1[C@@H](NC(=O)OCc1ccccc1)c1ccccc1 | 255*
COc1ccc(NC(=O)CN2CCN(CC(=O)Nc3ccccc3F)CC2)c(OC)c1 | -8
O=C(CSc1nc2ccccc2s1)Nc1nccs1 | -3
Cc1ccccc1NC(=O)C1CCN(S(=O)(=O)c2cccs2)CC1 | -7
COC1=C(OC)c2ccccc2C(C(=O)O)N/C1=C(/C)Nc1ccncc1 (stereo not drawn) | -4
O=C(O)c1ccc(S(=O)(=O)Cc2ccccc2)cc1 | 79
CCCOc1ccc(N2C(=O)CC(N3CCC(O)(c4cccc(C(F)(F)F)c4)CC3)C2=O)cc1 (stereo not drawn) | 10
Cc1nnc(SCC(=O)N2CCCCCC2)n(N)c1=O | 0
Nc1c(C(=O)Nc2nc3ccccc3s2)sc2nc(-c3cccs3)ccc12 | 196*
CC1SC(c2cccc(Cl)c2)NC1=O (stereo not drawn) | 7
NC(=O)CSCc1nc2ccccc2s1 | 9
CCCCOc1ccccc1C1C(C(N)=O)=C(C)Nc2nnnn21 (stereo not drawn) | 493*
CN(C)c1ccc(/C=N/N=C/c2ccccc2O)cc1 | 3
SMILES | Insulin prom act
Cc1nn(Cc2c(F)c(F)c(F)c(F)c2F)c(C)c1NC(=O)c1c([N+](=O)[O-])cnn1C | 4
CN(C)c1ccc(/C=C(/C#N)C(=O)NCc2ccccc2)o1 | 227*
Cc1cc(C)nc(SCC(=O)n2c3c(c4ccccc42)CCCC3)n1 | -8
N#C/C(=C/c1ccc(N2CCCCCC2)o1)c1cccc(F)c1 | 1
Cn1cc(C(=O)Nc2ccc(F)c(F)c2)cn1 | 4
O=C(CO/N=C/c1cccc([N+](=O)[O-])c1)Nc1ccc2ccccc2c1 | 3
CCC(C)N1C(=O)/C(=C/c2c(NCCCOC(C)C)nc3c(C)cccn3c2=O)SC1=S (stereo not drawn) | 164*
COc1ccc(NC(=O)COC(=O)c2ccco2)c([N+](=O)[O-])c1 | -9
Cc1ccc(C(=O)CSc2ncnc3sc4c(c23)CCC(C)C4)cc1 (stereo not drawn) | -8
O=C(COn1nnc2ccc(C(F)(F)F)cc21)Nc1c(Cl)cccc1Cl | 0
CCOC(=O)/C(C(N)=NCCCO)=C(/O)c1ccccc1 | -6
c1ccc2c(CSCCc3ccncc3)cccc2c1 | -5
C=CCSc1nc2nc(C)cc(C)n2n1 | 3
Cc1ccccc1C(=O)c1cccn1CC(=O)N1CCCCCC1 | 0
Cc1nc(N(C)C)ncc1C(=O)O | 2
Cc1ccccc1C1CC(=O)NC2=C1C(=O)CCC2 (stereo not drawn) | -9
CN1CCN(C(=O)CN(Cc2ccc(Cl)cc2)S(C)(=O)=O)CC1 | 579*
Cc1cccc2c(=O)oc(-c3ccc4c(c3)C(=O)N(CC3CCCO3)C4=O)nc12 (stereo not drawn) | 0
COC(=O)c1cc2sccc2n1CC(=O)N1CCCc2ccccc21 | 193*
CC1=C(C(=O)Nc2cccnc2)C(c2cccnc2)n2ncnc2N1 (stereo not drawn) | -7
Cc1onc(-c2ccccc2Cl)c1C(=O)Nc1ccccc1N1CCOCC1 | 81*
COCCN(Cc1cc2cc(C)ccc2nc1Cl)C(=O)Nc1ccccc1OC | 133
O=C(CSc1nc2ccccc2s1)CSc1nc2ccccc2s1 | 94*
O=C(c1cnn2c(C(F)F)cc(-c3ccccc3)nc12)N1CCN2CCCC2C1 (stereo not drawn) | 104
CCOC(=O)c1ccc(NC(=O)CCNC(=O)c2ccc([N+](=O)[O-])cc2)cc1 | 7

Screening results deposited in PubChem BioAssay by Columbia University Molecular Screening Center.
